Data published in ChEMBL document CHEMBL4014281, “Design, synthesis and biological evaluation of gentiopicroside derivatives as potential antiviral inhibitors” (Eur J Med Chem, 2017).
Active and inactive are the calls of the source. No cut-off for these calls is given here.

Assays:
[1] = system: Influenza A virus (A/WSN/1933(H1N1)); experiment: Antiviral activity against Influenza A virus (A/WSN/1933(H1N1)) infected in MDCK cells assessed as reduction in virus-induced cytopathic effect at 50 uM after 40 hrs by CellTiter-Glo assay; assay type: functional, cell-based
Outline: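 Single-concentration screen: overnight-seeded MDCK cells were infected (MOI 0.1) in DMEM/1% FBS with […] TPCK-trypsin, compound at 1% final DMSO. CellTiter-Glo read-out after 40 h. Oseltamivir positive control; triplicate experiments, standard deviations shown.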

MDCK = experiment: Cytotoxicity against MDCK cells at 50 uM after 40 hrs by CellTiter-Glo assay; assay type: cell-based, Canis lupus familiaris; details: dog
Outline: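 Uninfected MDCK cells grown overnight, then cultured 40 h in 1% FBS medium with test compound (50 μM in screen). Viability read by CellTiter-Glo luminescence. DMSO as negative control. Triplicate experiments, standard deviations shown.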

Hepatitis C virus [2] = experiment: Antiviral activity against HCV pseudoparticle harboring HCV envelope protein E1 and E2 assessed as inhibition of pseudoparticle entry into human Huh7 cells at 1 uM measured after 3 days by Bright-Glo luciferase reporter gene assay relative to control; assay type: functional, Hepacivirus hominis; details: Huh-7, 72 h
Outline: (§1)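 HCV pseudoparticle entry screen with each compound at 1 µM and 5 µM in 1% DMSO. DMSO-only wells set maximum entry (negative control); echinocystic acid served as the entry-blocking positive control.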

Hepatitis C virus [3] = experiment: Antiviral activity against HCV pseudoparticle harboring HCV envelope protein E1 and E2 assessed as inhibition of pseudoparticle entry into human Huh7 cells at 5 uM measured after 3 days by Bright-Glo luciferase reporter gene assay relative to control; assay type: functional, Hepacivirus hominis; details: Huh-7, 72 h; outline: as §1
Hepatitis C virus [4] = experiment: Antiviral activity against HCV pseudoparticle harboring HCV envelope protein E1 and E2 assessed as inhibition of pseudoparticle entry into human Huh7 cells measured after 3 days by Bright-Glo luciferase reporter gene assay; assay type: functional; details: Hepacivirus hominis
[5] = Antiviral activity against Influenza A virus (A/WSN/1933(H1N1)) infected in MDCK cells assessed as reduction in virus-induced cytopathic effect after 40 hrs by CellTiter-Glo assay; assay type: functional, cell-based
Outline: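 MDCK cells were seeded and incubated overnight, then infected (MOI 0.1) in DMEM with 1% FBS, […] TPCK-trypsin and compound dose series at 1% final DMSO. Cell viability was read by CellTiter-Glo luminescence after 40 h. IC50 is the concentration giving 50% inhibition of viral replication; oseltamivir was the positive control.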

[6] = system: Influenza A virus (A/WSN/1933(H1N1)); experiment: Antiviral activity against Influenza A virus (A/WSN/1933(H1N1)) infected in MDCK cells assessed as reduction in virus-induced cytopathic effect at 50 uM by microscopic method; assay type: functional, cell-based
Outline: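 CPE in compound-treated infected MDCK wells was inspected directly by light microscopy, with DMSO-treated infected wells as comparator.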

| Structure (SMILES) | Activity [1] | Activity (MDCK) | inhibition at 1 µM (Hepatitis C virus [2]) [%] | inhibition at 5 µM (Hepatitis C virus [3]) [%] | inhibition (Hepatitis C virus [4]) | IC50 [5] [µM] | Activity [6] |
| --- | --- | --- | --- | --- | --- | --- | --- |
| C=C[C@@H]1C2=CCOC(=O)C2=CO[C@H]1O[C@@H]1O[C@H](COC(=O)c2ccccc2)[C@@H](F)[C@H](OC(=O)c2ccccc2)[C@H]1OC(=O)c1ccccc1 | Active | Non-Toxic | – | – | – | – | – |
| C=C[C@@H]1C2=CCOC(=O)C2=CO[C@H]1O[C@@H]1O[C@H](COC(=O)c2ccccc2)[C@@H](SC(C)=O)[C@H](OC(=O)c2ccccc2)[C@H]1OC(=O)c1ccccc1 | – | – | 0.2 | 45.1 | Dose-dependent effect | – | – |
| C=C[C@@H]1C2=CCOC(=O)C2=CO[C@H]1O[C@@H]1O[C@H](COC(c2ccccc2)(c2ccccc2)c2ccccc2)[C@@H](O)[C@H](O)[C@H]1O | – | Toxic | – | – | – | – | – |
| C=C[C@@H]1C2=CCOC(=O)C2=CO[C@H]1O[C@@H]1O[C@H](CO)[C@H](S)[C@H](O)[C@H]1OC(=O)c1ccccc1 | – | – | 0.3 | 4.5 | – | – | – |
| CC1(C)CC[C@]2(C(=O)O)[C@H](O)C[C@]3(C)C(=CC[C@@H]4[C@@]5(C)CC[C@H](O)C(C)(C)[C@@H]5CC[C@]43C)[C@@H]2C1 | – | – | 30.7 | 69.6 | – | – | – |
| C=C[C@@H]1C2=CCOC(=O)C2=CO[C@H]1O[C@@H]1O[C@H](COC(=O)c2ccccc2)[C@@H](OS(C)(=O)=O)[C@H](OC(=O)c2ccccc2)[C@H]1OC(=O)c1ccccc1 | Active | Non-Toxic | 38.2 | 40.4 | Dose-dependent effect | 39.5 | Active |
| C=C[C@@H]1C2=CCOC(=O)C2=CO[C@H]1O[C@@H]1O[C@H](CO)[C@@H](O)[C@H](O)[C@H]1O [GENTIOPICROSIDE] | – | – | 0.6 | 2.1 | – | – | – |
| C=C[C@@H]1C2=CCOC(=O)C2=CO[C@H]1O[C@@H]1O[C@H](COC(=O)c2ccccc2)[C@H](F)[C@H](OC(=O)c2ccccc2)[C@H]1OC(=O)c1ccccc1 | – | – | 0.1 | 0.2 | – | – | – |
| C=C[C@@H]1C2=CCOC(=O)C2=CO[C@H]1O[C@@H]1O[C@H](CO)[C@H](N=[N+]=[N-])[C@H](O)[C@H]1O | Active | Non-Toxic | 11.7 | 23.3 | – | – | – |
| C=C[C@@H]1C2=CCOC(=O)C2=CO[C@H]1O[C@@H]1O[C@H](CO)[C@H](F)[C@H](O)[C@H]1O | Active | Non-Toxic | 0.7 | 13.3 | – | 45.2 | – |
| C=C[C@@H]1C2=CCOC(=O)C2=CO[C@H]1O[C@@H]1O[C@H](CO)[C@@H](N=[N+]=[N-])[C@H](O)[C@H]1O | Active | Non-Toxic | 0.2 | 0.4 | – | – | – |
| C=C[C@@H]1C2=CCOC(=O)C2=CO[C@H]1O[C@@H]1O[C@H](CO)[C@@H](S)[C@H](O)[C@H]1O | – | – | 5.6 | 18.6 | – | – | – |
| CCOC(=O)C1=C[C@@H](OC(CC)CC)[C@H](NC(C)=O)[C@@H](N)C1 [OSELTAMIVIR] | – | – | – | – | – | 33.6 | – |
| C=C[C@@H]1C2=CCOC(=O)C2=CO[C@H]1O[C@@H]1O[C@H](CF)[C@@H](O)[C@H](O)[C@H]1O | – | – | 0.3 | 1 | – | – | – |
| C=C[C@@H]1C2=CCOC(=O)C2=CO[C@H]1O[C@@H]1O[C@H](COC(=O)c2ccccc2)[C@@H](N=[N+]=[N-])[C@H](OC(=O)c2ccccc2)[C@H]1OC(=O)c1ccccc1 | – | – | 0.1 | 4.7 | – | – | – |
| C=C[C@@H]1C2=CCOC(=O)C2=CO[C@H]1O[C@@H]1O[C@H](CNC(C)=O)[C@@H](O)[C@H](O)[C@H]1O | – | – | 0.2 | 11.2 | – | – | – |
| C=C[C@@H]1C2=CCOC(=O)C2=CO[C@H]1O[C@@H]1O[C@H](CNC(C)=O)[C@@H](OC(C)=O)[C@H](OC(C)=O)[C@H]1OC(C)=O | – | – | 9.1 | 8.8 | – | – | – |
| C=C[C@@H]1C2=CCOC(=O)C2=CO[C@H]1O[C@@H]1O[C@H](COC(=O)c2ccccc2)[C@H](N=[N+]=[N-])[C@H](OC(=O)c2ccccc2)[C@H]1OC(=O)c1ccccc1 | – | – | 0.2 | 17.9 | – | – | – |
| C=C[C@@H]1C2=CCOC(=O)C2=CO[C@H]1O[C@@H]1O[C@H](COC(=O)c2ccccc2)[C@H](SC(C)=O)[C@H](OC(=O)c2ccccc2)[C@H]1OC(=O)c1ccccc1 | – | – | 9.5 | 26.6 | – | – | – |
| C=C[C@@H]1C2=CCOC(=O)C2=CO[C@H]1O[C@@H]1OC(COC(=O)c2ccccc2)=C[C@H](OC(=O)c2ccccc2)[C@H]1OC(=O)c1ccccc1 | Active | Non-Toxic | 0.5 | 40.3 | Dose-dependent effect | 44 | – |
| C=C[C@@H]1C2=CCOC(=O)C2=CO[C@H]1O[C@@H]1O[C@H](COC(=O)c2ccccc2)[C@@H](O)[C@H](OC(=O)c2ccccc2)[C@H]1OC(=O)c1ccccc1 | – | – | 0.7 | 8.1 | – | – | – |
| C=C[C@@H]1C2=CCOC(=O)C2=CO[C@H]1O[C@@H]1O[C@H](CSC)[C@@H](O)[C@H](O)[C@H]1O | Active | Non-Toxic | 14.9 | 21 | – | – | – |
| C=C[C@@H]1C2=CCOC(=O)C2=CO[C@H]1O[C@@H]1O[C@H](CSC(C)=O)[C@@H](OC(C)=O)[C@H](OC(C)=O)[C@H]1OC(C)=O | Active | Non-Toxic | 30.4 | 21.7 | – | – | – |
| C=C[C@@H]1C2=CCOC(=O)C2=CO[C@H]1O[C@@H]1O[C@H](CSC)[C@@H](OC(C)=O)[C@H](OC(C)=O)[C@H]1OC(C)=O | Active | Non-Toxic | – | – | – | – | – |
| C=C[C@@H]1C2=CCOC(=O)C2=CO[C@H]1O[C@@H]1O[C@H](CO)[C@@H](F)[C@H](O)[C@H]1O | – | – | 0.9 | 45.9 | Dose-dependent effect | – | – |
| C=C[C@@H]1C2=CCOC(=O)C2=CO[C@H]1O[C@@H]1O[C@H](CS)[C@@H](O)[C@H](O)[C@H]1O | Active | Non-Toxic | 0.2 | 0.1 | – | – | – |
| C=C[C@@H]1C2=CCOC(=O)C2=CO[C@H]1O[C@@H]1O[C@H](CF)[C@@H](OC(C)=O)[C@H](OC(C)=O)[C@H]1OC(C)=O | – | – | 1.1 | 7.8 | – | – | – |
